Assay results reported in ChEMBL document CHEMBL1137420, “Design of cyclic peptides with agonist activity at melanocortin receptor-4” (Bioorg Med Chem Lett, 2006).

Columns and labels:
[1] = biological target: Melanocyte-stimulating hormone receptor (Homo sapiens, UniProt Q01726); assay: Activity at human MC1R by cAMP accumulation in SaoS2 cells; assay type: functional, cell-based, SAOS-2
[2] = biological target: Melanocortin receptor (M1 and M4) (Homo sapiens, UniProt P32245+Q01726); assay: Selectivity for human MC4R over MC1R; assay type: functional
[3] = biological target: T1, Melanocortin receptor 4 (Homo sapiens, UniProt P32245); assay: Activity at human MC4R by cAMP accumulation in SaoS2 cells; assay type: functional, cell-based, SAOS-2
T1 sequence (P32245 whole entry): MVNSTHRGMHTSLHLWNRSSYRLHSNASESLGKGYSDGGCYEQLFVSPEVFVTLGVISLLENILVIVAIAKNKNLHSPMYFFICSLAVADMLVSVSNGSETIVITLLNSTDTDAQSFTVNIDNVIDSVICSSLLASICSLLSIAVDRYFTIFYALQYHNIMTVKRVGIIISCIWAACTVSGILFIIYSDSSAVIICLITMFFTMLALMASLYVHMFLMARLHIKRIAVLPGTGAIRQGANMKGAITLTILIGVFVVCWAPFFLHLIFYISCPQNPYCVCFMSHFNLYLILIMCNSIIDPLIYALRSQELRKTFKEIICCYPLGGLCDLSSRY

[4] = biological target: T1, Melanocortin receptor 4; assay: Displacement of [125I]NDP-alpha-MSH from human cloned MC4R expressed in HEK293 cells; assay type: cell-based
How it was run: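 Binding affinity was measured by displacement of radiolabelled [125I]NDP-alpha-MSH ([Nle4, D-Phe7]-alpha-MSH) from recombinant human MC4R expressed in HEK-293 cells.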

Melanocyte-stimulating hormone receptor, sequence (Q01726 whole entry): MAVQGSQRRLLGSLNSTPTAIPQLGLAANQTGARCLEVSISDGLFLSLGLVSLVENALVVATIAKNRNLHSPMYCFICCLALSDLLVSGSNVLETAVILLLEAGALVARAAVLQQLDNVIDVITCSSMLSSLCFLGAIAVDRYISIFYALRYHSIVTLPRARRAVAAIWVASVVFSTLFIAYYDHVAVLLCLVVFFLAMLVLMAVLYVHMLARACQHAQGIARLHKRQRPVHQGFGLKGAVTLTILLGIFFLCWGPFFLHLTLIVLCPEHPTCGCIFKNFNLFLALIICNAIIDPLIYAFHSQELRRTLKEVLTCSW

Row | Compound | EC50 [1] [µM] | EC50 ratio (MC1R/MC4R) [2] | EC50 [3] [µM] | Ki [4] [µM]
1 | NC(N)=NCCC[C@@H]1NC(=O)[C@@H](Cc2ccccc2)NC(=O)[C@H](Cc2cnc[nH]2)NC(=O)CCCCCCCNC(=O)[C@H](Cc2c[nH]c3ccccc23)NC1=O | 0.0774 | 4.7 | 0.0164 | 0.319
2 | NC(N)=NCCC[C@@H]1NC(=O)[C@@H](Cc2ccccc2)NC(=O)[C@H](Cc2cnc[nH]2)NC(=O)CCCNC(=O)[C@H](Cc2c[nH]c3ccccc23)NC1=O | 0.27 | 0.17 | 1.58 | 5.78
3 | N=C(N)NCCC[C@@H]1NC(=O)[C@@H](Cc2ccccc2)NC(=O)[C@H](Cc2c[nH]cn2)NC(=O)CCCCCNC(=O)[C@H](Cc2c[nH]c3ccccc23)NC1=O | 1.3 | 0.42 | 3.12 | 0.67

Continued by falling EC50 [1], values first:

Row | EC50 [1] [µM] | EC50 ratio (MC1R/MC4R) [2] | EC50 [3] [µM] | Ki [4] [µM] | Compound
4 | 5.1 | 0.53 | 9.59 | 4.42 | N=C(N)NCCC[C@@H]1NC(=O)[C@H](Cc2ccccc2)NC(=O)[C@H](Cc2cnc[nH]2)NC(=O)CCCCCCCNC(=O)[C@H](Cc2c[nH]c3ccccc23)NC1=O
5 | 3.3 | 0.33 | 10.1 |  | N=C(N)NCCC[C@@H]1NC(=O)[C@@H](Cc2ccccc2)NC(=O)[C@H](Cc2c[nH]cn2)NC(=O)CCCCNC(=O)[C@H](Cc2c[nH]c3ccccc23)NC1=O
6 | 0.067 | 4.3 | 0.0154 | 0.244 | N=C(N)NCCC[C@@H]1NC(=O)[C@@H](Cc2ccccc2)NC(=O)[C@H](Cc2c[nH]cn2)NC(=O)CCCCCCNC(=O)[C@H](Cc2c[nH]c3ccccc23)NC1=O
